Publication PMC9582731 (RSC Advances, 2022)

What was measured:
[1] = in vitro; type: cell-based; conditions: mouse
[2] = system: acetic acid-induced writhing in mice; experiment: Acetic acid-induced writhing analgesic test; type: in vivo; conditions: 3 days, acetic acid i.p., Kunming mice
[3] = system: λ-carrageenan-induced mouse paw edema; experiment: λ-carrageenan-induced mouse paw edema test; type: in vivo; conditions: 10 mg kg^−1 i.g., 2 h before λ-carrageenan, at 2–6 h, ICR mice
In short: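 Test compound given at a low and a high dose, alongside a blank group, a carrageenan-only model group and an indomethacin positive-control group; paw swelling induced with λ-carrageenan.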

[4] = system: λ-carrageenan-induced paw edema tissue; experiment: H&E histological examination of paw edema tissue; type: in vivo, mice; conditions: treated animals vs λ-carrageenan model group
In short: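 Mice given λ-carrageenan to induce paw edema. Groups: blank, model, indomethacin (positive control), and test compound at low and high dose. Paw tissue was examined by H&E staining for histological change or by immunohistochemical staining for TNF-α, including bone.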

Compound | IC50 [1] | Effect on number of writhes ([2]; 200 mg kg^−1 i.g.) | Effect on number of writhes ([2]; 19.5 mg kg^−1 i.g.) | Effect on paw edema [3] | Histological change of paw biopsies (H&E) [4]
COC1=C[C@@H]2[C@@H]3Cc4ccc(OC)c(O)c4[C@]2(CCN3C)CC1=O [SIN, Sinomenine] | > 100 µM | almost no analgesic effects | – | – | –
O=C(O)Cc1ccccc1Nc1c(Cl)cccc1Cl [Voltaren] | – | – | reduce the number of writhes considerably | – | –
COc1ccc2c(c1)c(CC(=O)O)c(C)n2C(=O)c1ccc(Cl)cc1 [Indo, indomethacin] | > 100 µM | – | – | significantly inhibited the development of edema | a reduction in the λ-carrageenan-induced inflammatory response
